According to ChEMBL document CHEMBL1126860, “Efficient inhibition of human leukocyte elastase and cathepsin G by saccharin derivatives” (J Med Chem, 1993):
Activity calls are given as the source filed them. The calls are words filed in the database; no cut-off is given here.

These compounds were tested against T1, Neutrophil elastase (Homo sapiens) (UniProt P08246) (assay: Apparent second-order inactivation rate constant was evaluated against human leukocyte Elastase; Inactive).
T1 sequence (whole entry): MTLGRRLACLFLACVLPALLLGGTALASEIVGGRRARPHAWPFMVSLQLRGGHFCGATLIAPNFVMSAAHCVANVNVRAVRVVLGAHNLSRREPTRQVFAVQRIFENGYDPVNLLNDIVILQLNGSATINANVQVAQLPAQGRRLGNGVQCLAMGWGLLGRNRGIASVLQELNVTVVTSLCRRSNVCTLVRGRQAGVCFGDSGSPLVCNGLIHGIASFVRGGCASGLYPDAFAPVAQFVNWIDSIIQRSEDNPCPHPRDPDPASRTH
Type: functional
In short: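 Incubation method: human leukocyte elastase (300 nM) with inhibitor in 0.1 M HEPES, pH 7.25, 1% DMSO. Aliquots withdrawn periodically and assayed for residual activity with methoxysuccinyl-Ala-Ala-Pro-Val p-nitroanilide. Pseudo-first-order k_obs taken from slopes of ln(Et/Eo) versus time, then expressed as k_obs/[I] (M⁻¹ s⁻¹). Kinetics analysed by the Kitz–Wilson method.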

SMILES	K obs / 1 1/Ms
O=C1c2ccccc2S(=O)(=O)N1CO	inactive

Each compound was assayed against T1, Neutrophil elastase (Homo sapiens) (assay: Apparent second-order inactivation rate constant was evaluated against human leukocyte Elastase).
Type: functional

SMILES	K obs / 1 1/Ms
O=C(/C=C\Sc1ccccc1)OCN1C(=O)c2ccccc2S1(=O)=O	5700
O=C(CCc1ccccc1)OCN1C(=O)c2ccccc2S1(=O)=O	2280
CC(=O)OCN1C(=O)c2ccccc2S1(=O)=O	140
O=C(/C=C/Sc1ccccc1)OCN1C(=O)c2ccccc2S1(=O)=O	8390
O=C(CSc1ccccc1)OCN1C(=O)c2ccccc2S1(=O)=O	1790
O=C1c2ccccc2S(=O)(=O)N1Cn1ccnc1	40
O=C(CS(=O)(=O)c1ccccc1)OCN1C(=O)c2ccccc2S1(=O)=O	780
O=C(/C=C/c1ccccc1)OCN1C(=O)c2ccccc2S1(=O)=O	2240
O=C1c2ccccc2S(=O)(=O)N1CF	4750
O=C(C[S+]([O-])c1ccccc1)OCN1C(=O)c2ccccc2S1(=O)=O (stereo unspecified)	800
